Source: ChEMBL document CHEMBL4828730, “Gemfibrozil derivatives as activators of soluble guanylyl cyclase - A structure-activity study” (Eur J Med Chem, 2021)
The source made the active and inactive calls. The rule behind the calls is not given here.

Assays:
[1] = target: T1, Soluble guanylate cyclase alpha1/beta1 complex (Homo sapiens) (UniProt Q02153+Q02108); assay: (§1) Activation of full length human sGC alpha1/beta1 subunit containing heme in ferric state expressed in Sf9 insect cells using […] incubated for 15 mins by [32P]GTP assay
In short: (§2)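 Reaction started at 37°C with 1 mM GTP/[α-32P]GTP for 15 min, then stopped by zinc carbonate precipitation. Single-dose test at 100 μM relative to vehicle; concentration-response gives EC50 as mean ± SD.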

Thoracic aorta = assay: Vasodilation activity in C57Bl6 mouse thoracic aorta assessed as inhibition of phenylephrine-induced contractions; assay type: functional, tissue-based; details: for minimal effective concentration: read-out: MEC
In short: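 Isolated mouse aortic rings on a wire myograph, equilibrated 80 min in carbogen-gassed Krebs-Henseleit pH 7.4. Rings were precontracted with 500 nM phenylephrine plus 100 nM 5-hydroxytryptamine to submaximal tension, then given cumulative compound doses while isometric tension was recorded. IC50 was derived by nonlinear regression.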

[2] = target: T2, Soluble guanylate cyclase alpha1/beta1 complex (Homo sapiens, UniProt Q02108+Q02153); assay: as §1; in short: as §2
T2 sequence (Q02153 whole entry): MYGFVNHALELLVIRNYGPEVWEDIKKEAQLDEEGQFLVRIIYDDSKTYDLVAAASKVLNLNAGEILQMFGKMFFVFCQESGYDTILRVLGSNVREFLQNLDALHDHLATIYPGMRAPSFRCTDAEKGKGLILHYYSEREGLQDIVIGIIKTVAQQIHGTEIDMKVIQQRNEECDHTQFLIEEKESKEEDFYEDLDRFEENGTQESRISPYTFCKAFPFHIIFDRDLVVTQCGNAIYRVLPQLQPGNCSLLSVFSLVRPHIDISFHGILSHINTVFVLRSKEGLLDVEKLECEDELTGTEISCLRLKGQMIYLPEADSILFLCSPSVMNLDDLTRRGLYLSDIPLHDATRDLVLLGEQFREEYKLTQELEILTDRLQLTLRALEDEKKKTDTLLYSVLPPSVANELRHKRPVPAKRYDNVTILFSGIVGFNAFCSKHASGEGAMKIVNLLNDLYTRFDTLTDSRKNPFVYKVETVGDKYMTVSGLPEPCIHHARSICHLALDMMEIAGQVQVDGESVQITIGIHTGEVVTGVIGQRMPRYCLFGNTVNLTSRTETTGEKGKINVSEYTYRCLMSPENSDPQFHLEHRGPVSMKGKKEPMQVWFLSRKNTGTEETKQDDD
T2 sequence (Q02108 whole entry): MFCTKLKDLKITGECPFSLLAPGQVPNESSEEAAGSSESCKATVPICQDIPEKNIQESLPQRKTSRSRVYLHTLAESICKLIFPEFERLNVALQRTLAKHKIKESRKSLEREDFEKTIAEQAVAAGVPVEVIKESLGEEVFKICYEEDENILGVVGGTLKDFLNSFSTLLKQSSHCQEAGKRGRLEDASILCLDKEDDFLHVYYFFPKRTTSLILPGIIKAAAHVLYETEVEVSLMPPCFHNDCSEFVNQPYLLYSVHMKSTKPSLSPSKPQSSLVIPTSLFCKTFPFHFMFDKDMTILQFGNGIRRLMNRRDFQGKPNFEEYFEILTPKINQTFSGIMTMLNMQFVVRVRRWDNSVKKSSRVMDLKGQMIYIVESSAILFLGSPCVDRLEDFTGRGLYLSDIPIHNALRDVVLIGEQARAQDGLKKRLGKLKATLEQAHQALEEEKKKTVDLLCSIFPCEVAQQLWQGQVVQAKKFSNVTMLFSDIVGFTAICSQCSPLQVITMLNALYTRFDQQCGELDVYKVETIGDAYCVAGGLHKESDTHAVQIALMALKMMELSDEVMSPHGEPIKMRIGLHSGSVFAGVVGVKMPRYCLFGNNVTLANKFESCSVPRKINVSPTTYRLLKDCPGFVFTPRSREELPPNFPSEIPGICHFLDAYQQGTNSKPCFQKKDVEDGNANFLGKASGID

[3] = target: T1, Soluble guanylate cyclase alpha1/beta1 complex (Homo sapiens); assay: Activation of full length human sGC alpha1/beta1 subunit containing heme in ferric state expressed in Sf9 insect cells using […] incubated for 15 mins at 100 uM incubated for 10 mins by [32P]GTP assay relative to control; details: filed as activator; in short: as §2

Activity [1] | IC50 (Thoracic aorta) [µM] | EC50 [2] [µM] | fold change (FC) [3] | SMILES | minimal effective concentration (Thoracic aorta) [µM]
inactive |  |  |  | CCCCCCNC(=O)C(C)(C)CCCOc1cc(C)ccc1C | 
 | 261 | 119 | 2.2 | Cc1ccc(C)c(N(CCCC(C)(C)C(=O)O)C(=O)CCCCC(=O)N(CCCC(C)(C)C(=O)O)c2cc(C)ccc2C)c1 | 10
inactive |  |  |  | Cc1ccc(C)c(OCCCC(C)(C)C(=O)NCCCCCCNC(=O)C(C)(C)CCCOc2cc(C)ccc2C)c1 | 
inactive |  |  |  | CCCCNC(=O)C(C)(C)CCCOc1cc(C)ccc1C | 
 | 721 | 50 | 2.9 | Cc1ccc(C)c(NCCCC(C)(C)C(=O)O)c1 | 100
inactive |  |  |  | CCC(CCCOc1cc(C)ccc1C)C(=O)O (stereo not given) | 
inactive |  |  |  | CCCCCC(=O)N(CCCC(C)(C)C(=O)O)c1cc(C)ccc1C | 
inactive |  |  |  | Cc1ccc(C)c(OCC(=O)O)c1 | 
 | > 1000 | 389 | 2.1 | Cc1ccc(C)c(OCCCCCC(=O)O)c1 | 300
inactive |  |  |  | CNC(=O)C(C)(C)CCCOc1cc(C)ccc1C | 

The remaining lines, values behind:

SMILES | Activity [1] | IC50 (Thoracic aorta) [µM] | EC50 [2] [µM] | fold change (FC) [3] | minimal effective concentration (Thoracic aorta) [µM]
Cc1ccc(C)c(OCCCC(C)(C)C(N)=O)c1 | inactive |  |  |  | 
CCCC(=O)N(CCCC(C)(C)C(=O)O)c1cc(C)ccc1C | inactive |  |  |  | 
O=C(O)CCCCCSc1ccccc1 | inactive |  |  |  | 
CCNC(=O)C(C)(C)CCCOc1cc(C)ccc1C | inactive |  |  |  | 
Cc1ccc(C)c(OCCCCC(=O)O)c1 |  | 812 | 707 | 2.9 | 100
CC(=O)N(CCCC(C)(C)C(=O)O)c1cc(C)ccc1C | inactive |  |  |  | 
Cc1ccc(C)c(OCCCC(=O)O)c1 | inactive |  |  |  | 
Cc1ccc(C)c(OCCCC(C)(C)C(=O)NCCNC(=O)C(C)(C)CCCOc2cc(C)ccc2C)c1 | inactive |  |  |  | 
O=C(O)CCCCCOc1ccccc1 | inactive |  |  |  | 
Cc1ccccc1OCCCC(C)(C)C(=O)O | inactive |  |  |  | 
Cc1ccc(C(C)C)c(OCCCC(C)(C)C(=O)O)c1 |  | 71 | 166 | 2.6 | 10
CCCCCCC(CCCOc1cc(C)ccc1C)C(=O)O (stereo not given) |  | 45 | 128 | 4.1 | 10
Cc1ccc(C)c(OCCCC(C)(C)C(=O)NCCCCNC(=O)C(C)(C)CCCOc2cc(C)ccc2C)c1 | inactive |  |  |  | 
Cc1ccc(C)c(OCCCC(C)(C)C(=O)O)c1 [GEMFIBROZIL] |  | 310 | 624 | 4 | 30
